Data published in PubChem BioAssay.
Activity calls are given as the source filed them.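 How the source made its calls, unless noted: active means viability at or below 30% in both replicate assays; inconclusive means viability at or below 30% in just one of the two assays; inactive means the rest.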

Assays:
[1] = Her2 expression decrease, cell viability multiplex – SKBR3 breast tumor cells, AlphaScreen, ATP viability, primary screen (AID 461;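 active means Her2 level under about 52% in both replicate screens, with viability over 70% of control, limit read from the data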;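 on Her2 level: lower value means less Her2 protein in the cells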;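 on viability: percent of carrier control wells set as 100% viability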); conditions: SKBR3 Her2 protein level, 18-24 h, measured here: SKBR3 viability, ATP luminescence, at 10 µM
[2] = biological target: Receptor tyrosine-protein kinase erbB-2 (Homo sapiens) (UniProt P04626); experiment: as above; conditions: 18-24 h, at 10 µM, stronger effect = lower value
[3] = reduced viability of SK-BR-3 breast cancer cells – cell-based, 24 h, human, pilot screen (AID 572;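 active means viability at or below 10% of carrier control in both of two separate runs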;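 further: compound exposure lasted between 18 and 24 h rather than exactly 24 h; 100% = carrier-treated control wells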); conditions: SK-BR-3 viability, CellTiter-Glo luminescence, at 10 µM, stronger effect = lower value
[4] = HUVEC growth inhibition – cell-based, human, primary screen (AID 575); conditions: HUVEC proliferation, CellTiter-Glo luminescence, 72 h; at 10 µM; stronger effect = lower value;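 further: 100% = median of untreated cell wells with 0.1% DMSO on each plate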
Summary of the method: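 Test system – primary HUVEC, no more than 12 passages · Dosing – one dose, 10 µM final, 0.1% DMSO · Times – 72 h treatment at 37 °C · Measured by – ATP-based CellTiter-Glo luminescent read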

[5] = H69AR cell proliferation blockers – human, duplicate replicates, primary screen (AID 580;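 active means viability at or under a set limit in both replicates, limit being median viability minus 3 SD, cut at about 48% in these data, passing the limit was not always enough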;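 further: 100% = mean luminescence of untreated wells and 0% = no signal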); conditions: H69AR lung tumor cells viability, ATP luminescence, 72 h; at 10 µM; stronger effect = lower value
[6] = MRP1 drug-resistance reversers in H69AR cells – cell-based, doxorubicin co-treatment, pilot screen (AID 601;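 active means viability loss from added drug above about 55%, and viability with drug at most 40%, in both replicates, limit read from the data, passing the limit was not always enough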); conditions: CellTiter-Glo, 72 h, at 10 µM; for differential viability (reversal): stronger effect = higher value
[7] = yeast transport mutant growth inhibition pilot in 384-well plates, post-Golgi transport modulator project (AID 636; in the data active means inhibition above about 31%); conditions: absorbance 615 nm, about 18 h, stronger effect = higher value
[8] = growth suppression of yeast trafficking mutant, preliminary HTS, modulators of trafficking downstream of Golgi apparatus project, 1536-format plate, OD 615 nm (AID 637; in the data active means inhibition above about 30%); conditions: yeast transport mutant growth, absorbance 615 nm, 18 h; stronger effect = higher value
[9] = H69AR cells + 2 uM doxorubicin, measured here: viability with 2 uM doxorubicin, stronger effect = lower value
[10] = H69AR cells, compound alone cytotoxicity

Receptor tyrosine-protein kinase erbB-2 (Homo sapiens), sequence (P04626 whole entry, looked up): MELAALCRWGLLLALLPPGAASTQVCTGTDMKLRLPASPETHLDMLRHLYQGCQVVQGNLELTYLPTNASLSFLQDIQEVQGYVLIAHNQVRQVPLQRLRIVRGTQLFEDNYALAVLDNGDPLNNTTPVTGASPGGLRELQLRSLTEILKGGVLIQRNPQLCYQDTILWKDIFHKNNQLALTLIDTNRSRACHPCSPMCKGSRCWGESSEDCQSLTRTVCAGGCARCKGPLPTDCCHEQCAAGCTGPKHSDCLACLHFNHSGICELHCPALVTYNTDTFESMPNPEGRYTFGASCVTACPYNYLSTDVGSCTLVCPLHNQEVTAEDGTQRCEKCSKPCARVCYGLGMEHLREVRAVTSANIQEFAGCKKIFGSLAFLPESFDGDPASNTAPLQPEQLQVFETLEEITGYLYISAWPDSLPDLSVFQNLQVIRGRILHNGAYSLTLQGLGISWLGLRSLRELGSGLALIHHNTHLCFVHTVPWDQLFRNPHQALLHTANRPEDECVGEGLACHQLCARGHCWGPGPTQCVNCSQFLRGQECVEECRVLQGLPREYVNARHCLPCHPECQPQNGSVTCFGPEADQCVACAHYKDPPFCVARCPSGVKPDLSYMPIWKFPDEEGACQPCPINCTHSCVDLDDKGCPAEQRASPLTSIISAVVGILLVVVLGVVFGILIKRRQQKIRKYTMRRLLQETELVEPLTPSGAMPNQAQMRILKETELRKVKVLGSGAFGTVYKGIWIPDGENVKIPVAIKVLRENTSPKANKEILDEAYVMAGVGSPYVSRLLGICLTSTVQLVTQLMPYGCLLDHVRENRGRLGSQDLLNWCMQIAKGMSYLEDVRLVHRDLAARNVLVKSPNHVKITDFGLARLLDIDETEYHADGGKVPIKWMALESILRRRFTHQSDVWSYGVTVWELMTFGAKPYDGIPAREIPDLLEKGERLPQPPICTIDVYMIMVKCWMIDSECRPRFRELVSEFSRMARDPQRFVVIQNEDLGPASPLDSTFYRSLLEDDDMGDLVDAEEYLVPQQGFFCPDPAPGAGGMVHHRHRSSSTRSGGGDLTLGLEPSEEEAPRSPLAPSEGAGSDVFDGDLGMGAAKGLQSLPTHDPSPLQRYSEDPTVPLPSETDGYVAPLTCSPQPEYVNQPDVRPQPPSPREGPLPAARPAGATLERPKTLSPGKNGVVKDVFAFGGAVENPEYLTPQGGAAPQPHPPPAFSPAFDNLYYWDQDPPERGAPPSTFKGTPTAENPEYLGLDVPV

| SMILES | viability [1] [%] | Her2 level [2] | viability [3] | viability [4] | viability [5] | differential viability (reversal) ([6]; H69AR cells + 2 uM doxorubicin) | viability [6, 9] [%] | viability [6, 10] [%] | inhibition [7] | inhibition [8] |
| --- | --- | --- | --- | --- | --- | --- | --- | --- | --- | --- |
| COc1ccc2c(-c3cccnc3)cc(=O)[nH]c2c1 | 116 | 93.5% (inactive) | 116% (inactive) | 87.2% (inactive) | 96% (inactive) | 8.77% (inactive) | 87.2 | 96 | -6.4% (inactive) | 4.43% (inactive) |
| COc1ccc(Oc2nc(Oc3ccc(OC)cc3)nc(Oc3ccc(OC)cc3)n2)cc1 | 104 | 102% (inactive) | 104% (inactive) | 95.6% (inactive) | 94.6% (inactive) | 6.92% (inactive) | 87.7 | 94.6 | -0.93% (inactive) | -5.81% (inactive) |
| Cc1cc(C)cc(OCCCC(=O)O)c1 | 114 | 97% (inactive) | 114% (inactive) | 67.9% (inactive) | 95.3% (inactive) | 3.5% (inactive) | 91.8 | 95.3 | -5.6% (inactive) | -0.16% (inactive) |
| CCSC1=NCN(CCCC(=O)O)CN1 | 118 | 100% (inactive) | 118% (inactive) | 96.3% (inactive) | 99.9% (inactive) | -1.83% (inactive) | 102 | 99.9 | 0.13% (inactive) | -0.16% (inactive) |
| Cn1cccc1Cc1nnc(SCC(=O)Nc2ccc(F)cc2F)n1-c1ccc(F)cc1 | 84 | 90.5% (inactive) | 84% (inactive) | 81.6% (inactive) | 94.8% (inactive) | 1.3% (inactive) | 93.5 | 94.8 | -1.03% (inactive) | -3.5% (inactive) |
| CCCn1c(O)c(CN2CCCC(C)C2)c(C)c(C#N)c1=O (stereo not given) | 102 | 87.5% (inactive) | 102% (inactive) | 86.8% (inactive) | 107% (inactive) | 15.3% (inactive) | 92.2 | 107 | -5.87% (inactive) | 5.32% (inactive) |
| O=C(NCc1ccco1)c1cccn2c(=O)c3sccc3nc12 | 104 | 74.5% (inactive) | 104% (inactive) | 82.5% (inactive) | 58.4% (inactive) | -24% (inactive) | 82.4 | 58.4 | -1.2% (inactive) | -7.87% (inactive) |
| Cc1nnc(SCc2nc3ccccc3s2)n1-c1ccccc1 | 88 | 83% (inactive) | 88% (inactive) | 75.4% (inactive) | 76% (inactive) | -5.34% (inactive) | 81.3 | 76 | -6% (inactive) | -0.48% (inactive) |
| CC(NC(=O)C1CCCN(S(=O)(=O)c2cccs2)C1)c1ccccc1 (stereo not given) | 95 | 80.5% (inactive) | 95% (inactive) | 104% (inactive) | 89.7% (inactive) | 1.41% (inactive) | 88.2 | 89.7 | 1.03% (inactive) | 1.17% (inactive) |
| COc1cccc(C(c2nnnn2CCc2ccccc2)N2CCN(c3ccccc3)CC2)c1OC (stereo not given) | 91 | 88% (inactive) | 91% (inactive) | 109% (inactive) | 83.1% (inactive) | -7.96% (inactive) | 91 | 83.1 | 13.1% (inactive) | -1.13% (inactive) |
| Cn1c(Cl)nc2ccccc21 | 115 | 96% (inactive) | 115% (inactive) | 90.7% (inactive) | 94.8% (inactive) | -5.28% (inactive) | 100 | 94.8 | -0.53% (inactive) | 0.97% (inactive) |
| COCCNC(=O)CN1CCN(C(c2ccccc2)c2ccccc2)CC1 | 86 | 117% (inactive) | 86% (inactive) | 84.3% (inactive) | 93.1% (inactive) | 0.91% (inactive) | 92.2 | 93.1 | -0.39% (inactive) | -5.08% (inactive) |
| Nc1c(C(=O)NCCc2ccccc2)nnn1Cc1ccccc1 | 108 | 97.5% (inactive) | 108% (inactive) | 89% (inactive) | 95.8% (inactive) | 11.2% (inactive) | 84.7 | 95.8 | -8.55% (inactive) | -1.45% (inactive) |
| COc1ccc2[nH]c(=O)c(CN(C(=O)c3ccncc3)C(C)C)cc2c1 | 96 | 108% (inactive) | 96% (inactive) | 113% (inactive) | 98.5% (inactive) | 4.29% (inactive) | 94.2 | 98.5 | -3.12% (inactive) | 4% (inactive) |
| COc1ccc(C2CC(c3ccc(Cl)cc3)Nc3nc(NC(=O)c4ccco4)nn32)cc1 (stereo not given) | 90.5 | 78% (inactive) | 90.5% (inactive) | 66.3% (inactive) | 81.2% (inactive) | -9.39% (inactive) | 90.6 | 81.2 | -5.07% (inactive) | 2.46% (inactive) |
| CC(C)CCn1c(=O)c2ccccc2n2c(CN(C)Cc3ccccc3)nnc12 | 83.5 | 100% (inactive) | 83.5% (inactive) | 70.3% (inactive) | 84.4% (inactive) | 72.3% (active) | 12.1 | 84.4 | -6.08% (inactive) | 11.3% (inactive) |
| CCOC(=O)C(NC(=O)Nc1ccccc1)(OCC)C(F)(F)F (stereo not given) | 114 | 98% (inactive) | 114% (inactive) | 84.5% (inactive) | 93.3% (inactive) | 6.82% (inactive) | 86.5 | 93.3 | -0.26% (inactive) | 12.1% (inactive) |
| O=C(NCc1ccco1)C1(S(=O)(=O)c2ccc(Cl)cc2)CC1 | 94 | 86% (inactive) | 94% (inactive) | 103% (inactive) | 71.2% (inactive) | -21.5% (inactive) | 92.8 | 71.2 | -0.65% (inactive) | 24.1% (inactive) |
| COC(=O)CSc1cc(C)nc(NC(C)=O)n1 | 93.5 | 83.5% (inactive) | 93.5% (inactive) | 102% (inactive) | 101% (inactive) | 6.47% (inactive) | 94.2 | 101 | -3.92% (inactive) | -0.95% (inactive) |
| Cc1cc(NCCN(C)C)n2nc(-c3cccs3)cc2n1 | 90 | 107% (inactive) | 90% (inactive) | 102% (inactive) | 92.6% (inactive) | 10.5% (inactive) | 82.1 | 92.6 | -4.8% (inactive) | -2.62% (inactive) |
| CCOC(=O)C1CCN(c2c(N3CCCCCC3)c(=O)c2=O)CC1 | 97 | 100% (inactive) | 97% (inactive) | 87.9% (inactive) | 98% (inactive) | 0.92% (inactive) | 97.1 | 98 | -1.67% (inactive) | -0.33% (inactive) |
| CCOc1cc(-c2nc(-c3ccc(C)nc3OCC)no2)cc(OCC)c1OCC | 91.5 | 108% (inactive) | 91.5% (inactive) | 82.2% (inactive) | 94.8% (inactive) | -3.25% (inactive) | 98 | 94.8 | 2% (inactive) | 3.44% (inactive) |
| Cc1ccc(-n2nnnc2SCC(=O)Nc2c(C)n(C)n(-c3ccccc3)c2=O)cc1 | 102 | 104% (inactive) | 102% (inactive) | 105% (inactive) | 90.8% (inactive) | -13.5% (inactive) | 104 | 90.8 | 0.8% (inactive) | 10.8% (inactive) |
| Cc1cc(C)c(S(=O)(=O)Nc2cccnc2)c(C)c1 | 100 | 91% (inactive) | 100% (inactive) | 105% (inactive) | 97.8% (inactive) | 8.71% (inactive) | 89.1 | 97.8 | -4.93% (inactive) | -0.16% (inactive) |
| O=C(Nc1ccc(CN2CCOCC2)cc1)c1cc2ccccc2oc1=O | 99.5 | 88% (inactive) | 99.5% (inactive) | 92.2% (inactive) | 82.6% (inactive) | 2.02% (inactive) | 80.6 | 82.6 | -2.37% (inactive) | 3.39% (inactive) |
| CC1CCCCC1NC(=O)c1nn(C)c(=O)c2ccccc12 (stereo not given) | 88 | 104% (inactive) | 88% (inactive) | 90.4% (inactive) | 89.2% (inactive) | 13.3% (inactive) | 75.8 | 89.2 | -1.69% (inactive) | -10% (inactive) |
| Cc1nn(-c2ccccc2)c2c1C(c1c(C)[nH]c(C#N)c1C)C(C#N)=C(N)O2 (stereo not given) | 88 | 86.5% (inactive) | 88% (inactive) | 85.5% (inactive) | 92.7% (inactive) | -13.2% (inactive) | 106 | 92.7 | -4.13% (inactive) | -5.25% (inactive) |
| CC1CN(c2nc(-c3ccccc3)nc3ccccc23)CC(C)O1 (stereo not given) | 91 | 134% (inactive) | 91% (inactive) | 88.2% (inactive) | 85.4% (inactive) | 4.54% (inactive) | 80.9 | 85.4 | -3.72% (inactive) | -5.67% (inactive) |
